Assay results: ChEMBL document CHEMBL2062375, “Discovery of an orally efficacious inhibitor of anaplastic lymphoma kinase” (J Med Chem, 2012)
The source made the active and inactive calls. The rule behind the calls is not given here.

How the values were obtained:
[1] = Half life in CD-1 mouse at 1 mg/kg, iv; type: ADME, organism-based; design: dose 1 mg/kg, route intravenous; conditions: in vivo
In short: (§1)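 Mouse PK. IV via the lateral tail vein in 3% DMSO/30% Solutol/67% PBS, or oral gavage in 100% PEG400, 100 μL dose volume, after an overnight fast. Trunk blood was taken from three mice per time point over 6 h. Plasma was acetonitrile-precipitated and analysed by LC-MS/MS. Parameters were derived noncompartmentally.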

[2] = biological target: Tyrosine-protein kinase Fes/Fps (Homo sapiens, UniProt P07332); assay: Inhibition of human Fes
In short: (§2)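 Millipore KinaseProfiler activity assays on a 259-kinase panel; kinases inhibited by ≥90% at 1 μM then taken to full IC50 determination.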

[3] = biological target: Mitogen-activated protein kinase 8 (Homo sapiens, UniProt P45983); conditions: 1 uM
[4] = AUC (0 to 12 hrs) in rat 100 mg/kg, po; type: ADME, organism-based; design: time < 12 hr, dose 100 mg/kg, route oral; conditions: plasma
In short: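 Rat oral dose escalation at 10, 30, 55 and 100 mg/kg. Gavage at 5 mL/kg in 40% HPβCD after an overnight fast. Serial tail-vein blood was drawn into heparinized tubes. Plasma was protein-precipitated with acetonitrile and assayed by LC-MS/MS. Cmax and AUC0–12 were derived noncompartmentally; n = 2 at 10 mg/kg.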

[5] = Plasma concentration in SCID mouse xenografted with human KARPAS299 cells expressing NPM-ALK at 30 mg/kg, po after 2 hrs by LC-MS/MS analysis; type: ADME, organism-based, KARPAS-299; design: dose 30 mg/kg, route oral
In short: (§3)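 Pharmacodynamic study: SCID mice bearing subcutaneous Karpas-299 xenografts given single 30 mg/kg oral dose; plasma drug levels measured by LCMS/MS, reported as mean ± SEM.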

[6] = Plasma clearance in SCID mouse at 1 mg/kg, iv; type: ADME, organism-based; design: dose 1 mg/kg, route intravenous
In short: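 Mouse IV PK: lateral tail vein dosing, 100 μL in 3% DMSO/30% Solutol/67% PBS; trunk blood from three mice per time point over 6 h. Plasma precipitated with acetonitrile, drug quantified by LCMS/MS against internal standard; noncompartmental analysis.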

[7] = biological target: NUAK family SNF1-like kinase 1 (Homo sapiens) (UniProt O60285); conditions: 1 uM
[8] = Plasma concentration in SCID mouse xenografted with human KARPAS299 cells expressing NPM-ALK at 30 mg/kg, po after 12 hrs by LC-MS/MS analysis; type: ADME, organism-based, KARPAS-299; design: dose 30 mg/kg, route oral; in short: as §3
[9] = Plasma clearance in Beagle dog at 1 mg/kg, iv; type: ADME, organism-based, Canis lupus familiaris; design: dose 1 mg/kg, route intravenous
In short: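 IV PK: rats via lateral tail vein (1 mL/kg; 3% DMSO/30% Solutol/67% PBS), serial tail-vein blood over 6 h. Dogs and monkeys via saphenous vein (0.5 mL/kg in 40% HPβCD), femoral-vein blood over 24 h. Acetonitrile protein precipitation, LCMS/MS; noncompartmental parameters from individual animals, n = 3, mean ± SEM.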

Activated CDC42 kinase 1 = Activated CDC42 kinase 1 (Homo sapiens, UniProt Q07912); assay: Inhibition of human ACK1
[10] = Cmax in Beagle dog at 10 mg/kg, po; type: ADME, organism-based, Canis lupus familiaris; design: dose 10 mg/kg, route oral; conditions: in vivo
In short: (§4)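 Dog and monkey PK. IV 0.5 mL/kg in 40% HPβCD via the saphenous vein. Oral dosing was 1 mL/kg by gavage in dogs and 2 mL/kg by nasogastric tube in monkeys, after an overnight fast. Serial femoral-vein blood was taken into heparin over 24 h. Plasma was acetonitrile-precipitated and analysed by LC-MS/MS. Parameters were noncompartmental, n = 3, mean ± SEM.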

[11] = Plasma concentration in SCID mouse xenografted with human KARPAS299 cells expressing NPM-ALK at 30 mg/kg, po after 6 hrs by LC-MS/MS analysis; type: ADME, organism-based, KARPAS-299; design: dose 30 mg/kg, route oral; in short: as §3
[12] = AUC in SCID mouse at 10 mg/kg, po; type: ADME, organism-based; design: dose 10 mg/kg, route oral; conditions: plasma; in short: as §1
[13] = AUC in Beagle dog at 1 mg/kg, iv; type: ADME, organism-based, Canis lupus familiaris; design: dose 1 mg/kg, route intravenous; conditions: plasma; in short: as §4
NB1643 = assay: Antitumor activity against human NB1643 cells expressing ALK mutant F1174L assessed as growth inhibition administered as po bid; type: functional, organism-based
[14] = biological target: Ribosomal protein S6 kinase alpha-1 (Homo sapiens, UniProt Q15418); assay: Inhibition of human Rsk1; in short: as §2
Sequence of Ribosomal protein S6 kinase alpha-1 (Q15418 whole entry): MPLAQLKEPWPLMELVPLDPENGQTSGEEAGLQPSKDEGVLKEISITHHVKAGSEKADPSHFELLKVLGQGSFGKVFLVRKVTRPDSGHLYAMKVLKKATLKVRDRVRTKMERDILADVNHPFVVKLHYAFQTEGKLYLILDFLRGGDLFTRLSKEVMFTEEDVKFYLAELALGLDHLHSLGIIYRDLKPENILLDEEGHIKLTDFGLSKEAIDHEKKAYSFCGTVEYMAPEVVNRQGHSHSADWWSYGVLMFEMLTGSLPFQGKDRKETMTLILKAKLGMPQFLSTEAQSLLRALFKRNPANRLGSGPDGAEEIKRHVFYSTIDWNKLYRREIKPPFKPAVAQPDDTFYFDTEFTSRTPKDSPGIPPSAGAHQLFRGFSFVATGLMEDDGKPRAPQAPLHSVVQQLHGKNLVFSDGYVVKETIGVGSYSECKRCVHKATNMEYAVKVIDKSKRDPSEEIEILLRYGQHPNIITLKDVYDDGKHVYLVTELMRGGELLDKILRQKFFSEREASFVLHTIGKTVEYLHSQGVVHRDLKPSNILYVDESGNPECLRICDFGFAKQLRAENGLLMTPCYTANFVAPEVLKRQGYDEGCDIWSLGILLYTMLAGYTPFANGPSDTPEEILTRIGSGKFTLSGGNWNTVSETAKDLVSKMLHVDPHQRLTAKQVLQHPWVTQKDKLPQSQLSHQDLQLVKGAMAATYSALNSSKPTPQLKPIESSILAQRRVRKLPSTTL

Sequence of Mitogen-activated protein kinase 8 (P45983 whole entry): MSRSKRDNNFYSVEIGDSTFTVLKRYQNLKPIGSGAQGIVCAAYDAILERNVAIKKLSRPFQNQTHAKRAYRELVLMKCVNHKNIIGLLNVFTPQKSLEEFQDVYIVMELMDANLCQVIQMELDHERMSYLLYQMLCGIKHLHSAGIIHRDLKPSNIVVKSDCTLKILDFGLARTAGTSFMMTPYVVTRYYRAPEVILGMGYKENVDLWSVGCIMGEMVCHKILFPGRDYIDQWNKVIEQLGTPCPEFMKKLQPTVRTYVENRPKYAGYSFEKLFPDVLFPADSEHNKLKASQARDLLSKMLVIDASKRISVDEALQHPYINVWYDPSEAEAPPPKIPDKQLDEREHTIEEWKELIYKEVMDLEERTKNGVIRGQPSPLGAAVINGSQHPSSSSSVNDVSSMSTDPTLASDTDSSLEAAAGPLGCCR
Sequence of Tyrosine-protein kinase Fes/Fps (P07332 whole entry): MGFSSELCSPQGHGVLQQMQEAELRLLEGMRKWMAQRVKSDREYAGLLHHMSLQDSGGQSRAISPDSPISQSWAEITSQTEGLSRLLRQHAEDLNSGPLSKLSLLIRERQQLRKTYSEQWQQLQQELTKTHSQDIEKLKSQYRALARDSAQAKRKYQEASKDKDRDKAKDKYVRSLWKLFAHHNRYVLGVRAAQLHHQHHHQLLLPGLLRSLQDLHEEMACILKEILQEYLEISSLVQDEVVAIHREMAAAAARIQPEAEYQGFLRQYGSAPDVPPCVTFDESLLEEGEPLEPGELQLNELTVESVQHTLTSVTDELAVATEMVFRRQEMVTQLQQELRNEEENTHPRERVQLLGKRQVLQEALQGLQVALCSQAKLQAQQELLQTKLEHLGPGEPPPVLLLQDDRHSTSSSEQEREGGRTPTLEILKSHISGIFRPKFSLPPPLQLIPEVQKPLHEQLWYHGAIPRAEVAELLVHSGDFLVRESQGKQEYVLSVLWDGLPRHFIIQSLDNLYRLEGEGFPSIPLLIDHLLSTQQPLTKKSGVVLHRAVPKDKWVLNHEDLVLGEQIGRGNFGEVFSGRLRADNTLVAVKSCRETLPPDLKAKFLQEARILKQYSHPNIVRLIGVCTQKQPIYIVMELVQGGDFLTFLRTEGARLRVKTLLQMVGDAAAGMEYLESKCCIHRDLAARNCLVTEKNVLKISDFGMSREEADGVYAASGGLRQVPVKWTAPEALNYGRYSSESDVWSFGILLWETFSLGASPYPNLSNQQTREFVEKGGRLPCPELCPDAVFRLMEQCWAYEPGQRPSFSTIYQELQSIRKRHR
Sequence of NUAK family SNF1-like kinase 1 (Homo sapiens) (O60285 whole entry): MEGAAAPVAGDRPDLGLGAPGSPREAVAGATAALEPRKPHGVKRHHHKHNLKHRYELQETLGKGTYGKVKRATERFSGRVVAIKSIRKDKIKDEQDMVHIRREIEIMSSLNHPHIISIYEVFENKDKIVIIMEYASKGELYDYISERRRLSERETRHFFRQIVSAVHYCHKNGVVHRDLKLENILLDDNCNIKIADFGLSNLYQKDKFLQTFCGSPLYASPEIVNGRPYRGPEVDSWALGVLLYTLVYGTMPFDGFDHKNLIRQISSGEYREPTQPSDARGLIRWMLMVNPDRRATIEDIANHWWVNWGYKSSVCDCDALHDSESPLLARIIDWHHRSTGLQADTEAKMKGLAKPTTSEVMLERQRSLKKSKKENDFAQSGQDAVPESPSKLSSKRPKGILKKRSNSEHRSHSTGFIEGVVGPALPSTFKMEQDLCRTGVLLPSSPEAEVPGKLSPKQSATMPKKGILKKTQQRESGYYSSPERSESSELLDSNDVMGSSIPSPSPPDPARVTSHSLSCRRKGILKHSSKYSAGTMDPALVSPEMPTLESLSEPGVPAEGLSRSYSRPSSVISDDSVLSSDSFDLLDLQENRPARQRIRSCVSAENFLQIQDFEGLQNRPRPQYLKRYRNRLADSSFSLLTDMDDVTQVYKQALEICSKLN
Sequence of Activated CDC42 kinase 1 (Q07912 whole entry): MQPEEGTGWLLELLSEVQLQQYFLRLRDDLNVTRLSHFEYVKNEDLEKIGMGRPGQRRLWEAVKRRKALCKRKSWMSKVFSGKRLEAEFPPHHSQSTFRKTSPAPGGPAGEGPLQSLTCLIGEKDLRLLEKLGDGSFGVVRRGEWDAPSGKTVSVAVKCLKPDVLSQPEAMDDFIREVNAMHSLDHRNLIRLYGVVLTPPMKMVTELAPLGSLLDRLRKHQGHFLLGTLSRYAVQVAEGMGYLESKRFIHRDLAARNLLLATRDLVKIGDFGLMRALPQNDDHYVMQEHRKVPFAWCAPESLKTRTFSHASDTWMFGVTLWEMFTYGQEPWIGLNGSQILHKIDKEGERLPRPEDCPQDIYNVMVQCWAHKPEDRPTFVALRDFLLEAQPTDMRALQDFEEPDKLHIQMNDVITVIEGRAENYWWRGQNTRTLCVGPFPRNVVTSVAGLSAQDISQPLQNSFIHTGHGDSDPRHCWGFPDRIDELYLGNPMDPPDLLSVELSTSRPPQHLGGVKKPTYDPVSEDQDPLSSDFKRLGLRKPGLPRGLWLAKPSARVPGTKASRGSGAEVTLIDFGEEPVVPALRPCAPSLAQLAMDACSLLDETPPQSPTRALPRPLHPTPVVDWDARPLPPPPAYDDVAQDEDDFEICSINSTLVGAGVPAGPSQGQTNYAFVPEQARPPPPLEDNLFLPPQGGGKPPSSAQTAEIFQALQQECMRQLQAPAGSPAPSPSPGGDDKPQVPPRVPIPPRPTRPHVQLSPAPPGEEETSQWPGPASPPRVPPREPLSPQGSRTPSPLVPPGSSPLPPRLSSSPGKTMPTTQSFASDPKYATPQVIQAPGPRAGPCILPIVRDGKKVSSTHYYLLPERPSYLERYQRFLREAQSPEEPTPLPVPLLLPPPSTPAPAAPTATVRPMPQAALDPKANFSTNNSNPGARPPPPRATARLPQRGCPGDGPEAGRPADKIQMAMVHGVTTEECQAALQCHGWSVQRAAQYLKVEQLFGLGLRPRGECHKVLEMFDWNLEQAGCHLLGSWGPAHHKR

COc1c(Nc2ncc(Cl)c(N[C@H]3[C@@H](C(N)=O)[C@@H]4C=C[C@H]3C4)n2)ccc2c1CC[C@@H](N1CCOCC1)CC2
half-life [1]: 42 min
IC50 [2]: 99 nM
inhibition [3]: > 90%
AUC(0-t) at 12 h [4]: 38200 ng·h/mL
concentration at 2 h [5]: 4180 ng/mL
clearance [6]: 6 mL/min/kg
inhibition [7]: > 90%
concentration at 12 h [8]: 1570 ng/mL
clearance [9]: 40 mL/min/kg
IC50 (Activated CDC42 kinase 1): 41 nM
Cmax [10]: 427 ng/mL
concentration at 6 h [11]: 3840 ng/mL
AUC [12]: 21400 ng·h/mL
AUC [13]: 409 ng·h/mL
growth inhibition (GI) (NB1643): Active
IC50 [14]: 61 nM
